37 variants from the RNAGym collection of RNA variant scans (doi:10.1126/science.aae0568) can be followed below.

B1: tRNA (parent)
chain: GUUCCGUUGGCGUAAUGGUAACGCGUCUCCCUCCUAAGGAGAAGACUGCGGGUUCGAGUCCCGUACGGAACG

This sample holds only a part of the variants without activity. A value given as a limit tells only on which side of the number the result lay.

Variants of B1 are the subject of the series. Kind of series: yeast fitness relative to wild type (ratio to wild type); higher = fitter; tRNA-Arg(CCU), competitive growth, 37 C, YPD. In outline: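 Amplicons of the tRNA-Arg(CCU) gene were sequenced, 100-nucleotide paired-end, from the start population and from each end population of a pooled yeast competition. The competition, in six parallel replicates, lasted 24 hours in YPD at 37°C. Fitness relative to wild type was calculated from changes in genotype frequencies. Genotypes had to have ≥ 100 starting reads, and estimates < 0.5 were set to 0.5.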
Consider GUUCCGUUGGCGUAAUGGUAACGCGUCUACCUCCUAAGGAGAAGACUGCGGGUUCGAAUCCCGUACGGAACG [C29A G58A], for which the yeast fitness is 0.653.

Turning to GUUCCGUUGGCGUAAUGGUAACGCGUCUACCUCCUAAGCAGAAGACUGCGGGUUCGGGUCUCGUAUGGAACG [C29A G39C A57G C61U C66U], the yeast fitness is 0.561.

GUUCCGUUGGCGUAAUGGUAACGCGUCUACCUCCUAAGGAGAAGACUGCGGGUUAGAGUCCCGUACGGAACG [C29A C55A]: the yeast fitness is at most 0.5.

As to GUUCCGUUGGCGUAAUGGUAACGCGUCUACCUCCUAAGGAGAAGACUGCGGGUUUGAGUCCCGUACGGAACG [C29A C55U], the yeast fitness worked out at 0.603.

As to GUUCCGUUGGCGUAAUGGUAACGCGUCUACCCCCUAAGGAGUAGACUGCGGGUUCGAGUCCCGUACAGAACG [C29A U32C A42U G67A], the yeast fitness was found to be 0.522.

As to GUUCCGUUGGCGUAAUGGUAACGCGUCUACCUACUAAGGAGAAGACUGCGCGUUCGAGUCUCGUACGGAACG [C29A C33A G51C C61U], the yeast fitness was at most 0.5.

Take GUUCCGUUGGCGUAAUGGUAACGCGUCUACCUCCCAAGGAGAAGACUGCGGGUUCGAGUCCCGUACAGAACG [C29A U35C G67A]: the yeast fitness is at most 0.5.

For GUUCCGUUGGCGUAAUGGUAACGCGUCUACCUCCUAAGGAGAAGACUGCGGGUACGUGUCCCGUACGGAACG [C29A U54A A57U], the yeast fitness worked out at 0.535.

Turning to GUUCCGUUGGCGUAAUGGUAACGCGUCUACCUCCUAAGCAGAAGACUGCGGGUUCGAGUCCCGUACGGAACG [C29A G39C], the yeast fitness turned out to be 0.817.

As to GUUCCGUUGGCGUAAUGGUAACGCGUCUACCUCCUAAGGAGAAGACUGGGGGUUCGAGUCCCGUACGGAACG [C29A C49G], the yeast fitness came to 0.623.

With GUUCCGUUGGCGUAAUGGUAACGCGUCUACCUCCUAAGGAGAAGACUGCGCGUUCGAGUCCCGUACGGAACG [C29A G51C], the yeast fitness is at most 0.5.

For the variant GUUCCGUUGGCGUAAUGGUAACGCGUCUACCUCCUAAGGAGAAGACUGCGAGUUCGAGUCCCGUACGGAACG [C29A G51A], the yeast fitness turned out to be 0.544.

For the variant GUUCCGUUGGCGUAAUGGUAACGCGUCUACCUCCUAAGGAGAAGACUGCGGGUUCGAGUCCAGUACGGAACG [C29A C62A], the yeast fitness is 0.581.

With GUUCCGUUGGCGUAAUGGUAACGCGUCUACCUCCUAAGGAGAAGACUCCGGGUUCGAGUCCCGUACGGCACG [C29A G48C A69C], the yeast fitness came to 0.531.

Take GUUCCGUUGGCGUAAUGGUAACGCGUCUACCUCCUAAGGAGAAGACUGCGGGUUCGAGUCCCAUACGGAACG [C29A G63A]: the yeast fitness was 0.623.

As for GUUCCGUUGGCGUAAUGGUAACGCGUCUACCUCCUAAGGAGAAGACUGCGGGUGCGAGUCCCGUACGGAACG [C29A U54G], the yeast fitness is at most 0.5.

On to GUUCCGUUGGCGUAAUGGUAACGCGUCUACCUCCUAAGGAGAAGACUGCGGGAUCGAGUCCCGUACGGAACG [C29A U53A], for which the yeast fitness stood at 0.51.

In the case of GUUCCGUUGGCGUAAUGGUAACGCGUCUACCUCCUAAGGAGAAGACUGCGGGUUCGAGUCGCGUACCAAACG [C29A C61G G67C G68A], the yeast fitness is at most 0.5.

Regarding GUUCCGUUGGCGUAAUGGUAACGCGUCUACCUCCUAAGGAGAAGACUGCGGGUUCCAGUCCCGUACGGAACG [C29A G56C], the yeast fitness was at most 0.5.

With GUUCCGUUGGCGUAAUGGUAACGCGUCUACCUCCUAAGGAGAAGACUGCGGGUUCAAGUCCCGUACGGAACG [C29A G56A], the yeast fitness was found to be 0.794.

Take GUUCCGUUGGCGUAAUGGUAACGCGUCUACCUCCUAAGGAGAAGACUGCGGGUUCGAGUCCCGUACGCAACG [C29A G68C]: the yeast fitness stood at 0.621.

For the variant GUUCCGUUGGCGUAAUGGUAACGCGUCUACCUCCUAAGGAGAAGACUGCGGGUUCGAGUCCCGUACGUAACG [C29A G68U], the yeast fitness came to 0.721.

For GUUCCGUUGGCGUAAUGGUAACGCGUCUACCACCUAAGGAGAAGCCUGCGGGUUCGAGUCCCGUCCGGAACG [C29A U32A A45C A65C], the yeast fitness came to 0.651.

For the variant GUUCCGUUGGCGUAAUGGUAACGCGUCUACCUCGUAAGGAGAAGACUGCGGGUUCGCGUCCCGUACGGAACG [C29A C34G A57C], the yeast fitness is at most 0.5.

In the case of GUUCCGUUGGCGUAAUGGUAACGCGUCUGCCUCCUGAGGUGAAGACUGCGGGUUCGAGUCCCGUACGGAACG [C29G A36G A40U], the yeast fitness is at most 0.5.

With GUUCCGUUGGCGUAAUGGUAACGCGUCUACCUCCUAAGGAGAAGACAGCGGGUUCGAGUCCCGUACGCAACG [C29A U47A G68C], the yeast fitness was at most 0.5.

Regarding GUUCCGUUGGCGUAAUGGUAACGCGUCUACCUCCUAAGGAGAAGACUGCCGGUUCGAGUCCCGUACGGAUCG [C29A G50C A70U], the yeast fitness is at most 0.5.

For the variant GUUCCGUUGGCGUAAUGGUAACGCGUCUACCUCCUAAGGAGAAGACUGCGGCUUCGAGUCCCGUACGAAACG [C29A G52C G68A], the yeast fitness is at most 0.5.

On to GUUCCGUUGGCGUAAUGGUAACGCGUCUACCUCCUAAGGAGAAGAGUGCGGGUUCGAGUCCCGUACGGAACG [C29A C46G], for which the yeast fitness was determined as 0.634.

As for GUUCCGUUGGCGUAAUGGUAACGCGUCUACCUCCUAAGGAAACGACUGCGGGUUCGAGUCCCGUACGGACCG [C29A G41A A43C A70C], the yeast fitness was at most 0.5.

Turning to GUUCCGUUGGCGUAAUGGUAACGCGUCUACCUCCUAAGGAGAAGAUUGCGGGUUCGAGUCCCGUACGGAGCG [C29A C46U A70G], the yeast fitness was determined as 0.711.

Regarding GUUCCGUUGGCGUAAUGGUAACGCGUCUACCUCCUAAGGAGAACACUGCGGGUUCGAGUCCCGUACAGAACG [C29A G44C G67A], the yeast fitness was at most 0.5.

Turning to GUUCCGUUGGCGUAAUGGUAACGCGUCUACCUCCUAAGGAGAAGACUGCGGGUUCGAGUCCUGCACGGAACG [C29A C62U U64C], the yeast fitness was found to be 0.554.

With GUUCCGUUGGCGUAAUGGUAACGCGUCUACCUGCUAGGGAGAAGACUGUGGGUUCGAGUCCCGUAUGGAACG [C29A C33G A37G C49U C66U], the yeast fitness is at most 0.5.

Regarding GUUCCGUUGGCGUAAUGGUAACGCGUCUACCUCCCAAGGAGAAGACUGCGGGUUCGAGUCCCGUACGGAGCG [C29A U35C A70G], the yeast fitness is at most 0.5.

GUUCCGUUGGCGUAAUGGUAACGCGUCUACCUCCUAAGGAGAAGACUACAGGUUCGAGUCCCGUAUGGAACG [C29A G48A G50A C66U]: the yeast fitness was at most 0.5.

For the variant GUUCCGUUGGCGUAAUGGUAACGCGUCUACCCCCUAAGGAGAAGACUGCGGGUUCGAGUCCCGUACGGAACG [C29A U32C], the yeast fitness is 0.618.
